In ChEMBL document CHEMBL3627606, “Development of Novel, CNS Penetrant Positive Allosteric Modulators for the Metabotropic Glutamate Receptor Subtype 1 (mGlu1), Based on an N-(3-Chloro-4-(1,3-dioxoisoindolin-2-yl)phenyl)-3-methylfuran-2-carboxamide Scaffold, That Potentiate Wild Type and Mutant mGlu1 Receptors Found in …” (J Med Chem, 2015):

Legend:
[1] = molecular target: T1, Metabotropic glutamate receptor 1 (Homo sapiens, UniProt Q13255); assay: Positive allosteric modulation of human mGlu1 receptor in HEK293 cells assessed as potentiation of glutamate-induced calcium mobiliztion by Fluo-4AM dye based fluorescence analysis; type: functional, cell-based
Target sequence in this assay (Q13255 whole entry): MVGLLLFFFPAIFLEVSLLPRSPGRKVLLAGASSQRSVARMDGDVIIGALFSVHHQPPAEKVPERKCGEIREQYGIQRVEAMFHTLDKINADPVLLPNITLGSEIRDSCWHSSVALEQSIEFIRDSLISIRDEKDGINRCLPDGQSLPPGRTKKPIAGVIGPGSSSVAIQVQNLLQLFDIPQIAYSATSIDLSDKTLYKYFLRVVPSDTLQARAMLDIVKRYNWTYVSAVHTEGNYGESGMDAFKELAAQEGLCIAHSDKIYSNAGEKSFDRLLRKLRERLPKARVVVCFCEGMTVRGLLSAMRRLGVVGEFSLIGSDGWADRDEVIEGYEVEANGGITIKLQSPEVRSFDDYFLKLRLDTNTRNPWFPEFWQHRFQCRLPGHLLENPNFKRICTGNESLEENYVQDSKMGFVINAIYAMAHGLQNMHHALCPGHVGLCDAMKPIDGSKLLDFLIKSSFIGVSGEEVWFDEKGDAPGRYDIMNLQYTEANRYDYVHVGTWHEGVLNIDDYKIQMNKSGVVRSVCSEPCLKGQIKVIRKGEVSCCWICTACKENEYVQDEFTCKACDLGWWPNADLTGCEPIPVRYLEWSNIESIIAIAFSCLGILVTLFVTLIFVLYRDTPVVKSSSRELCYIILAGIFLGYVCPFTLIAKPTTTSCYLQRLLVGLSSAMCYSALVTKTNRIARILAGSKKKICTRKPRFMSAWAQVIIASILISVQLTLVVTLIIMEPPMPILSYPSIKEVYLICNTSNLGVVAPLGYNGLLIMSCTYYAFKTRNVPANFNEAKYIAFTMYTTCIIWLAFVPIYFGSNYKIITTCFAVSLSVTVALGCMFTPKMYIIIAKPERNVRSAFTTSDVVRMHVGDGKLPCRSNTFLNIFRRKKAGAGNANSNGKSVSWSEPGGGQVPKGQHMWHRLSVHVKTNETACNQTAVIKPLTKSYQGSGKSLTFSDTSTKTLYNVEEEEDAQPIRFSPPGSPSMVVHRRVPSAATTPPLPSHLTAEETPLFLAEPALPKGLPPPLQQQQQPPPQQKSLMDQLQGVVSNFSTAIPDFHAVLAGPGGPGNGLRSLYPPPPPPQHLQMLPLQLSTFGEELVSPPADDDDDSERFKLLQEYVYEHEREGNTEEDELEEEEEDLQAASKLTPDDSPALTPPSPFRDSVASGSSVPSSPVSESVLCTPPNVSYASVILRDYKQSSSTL

[2] = molecular target: T1, Metabotropic glutamate receptor 1; assay: Positive allosteric modulation of human mGlu1 receptor in HEK293 cells assessed as potentiation of glutamate-induced calcium mobiliztion by Fluo-4AM dye based fluorescence analysis relative to glutamate; type: functional, cell-based
Target sequence in this assay (Q13255 19-1194 limits assumed): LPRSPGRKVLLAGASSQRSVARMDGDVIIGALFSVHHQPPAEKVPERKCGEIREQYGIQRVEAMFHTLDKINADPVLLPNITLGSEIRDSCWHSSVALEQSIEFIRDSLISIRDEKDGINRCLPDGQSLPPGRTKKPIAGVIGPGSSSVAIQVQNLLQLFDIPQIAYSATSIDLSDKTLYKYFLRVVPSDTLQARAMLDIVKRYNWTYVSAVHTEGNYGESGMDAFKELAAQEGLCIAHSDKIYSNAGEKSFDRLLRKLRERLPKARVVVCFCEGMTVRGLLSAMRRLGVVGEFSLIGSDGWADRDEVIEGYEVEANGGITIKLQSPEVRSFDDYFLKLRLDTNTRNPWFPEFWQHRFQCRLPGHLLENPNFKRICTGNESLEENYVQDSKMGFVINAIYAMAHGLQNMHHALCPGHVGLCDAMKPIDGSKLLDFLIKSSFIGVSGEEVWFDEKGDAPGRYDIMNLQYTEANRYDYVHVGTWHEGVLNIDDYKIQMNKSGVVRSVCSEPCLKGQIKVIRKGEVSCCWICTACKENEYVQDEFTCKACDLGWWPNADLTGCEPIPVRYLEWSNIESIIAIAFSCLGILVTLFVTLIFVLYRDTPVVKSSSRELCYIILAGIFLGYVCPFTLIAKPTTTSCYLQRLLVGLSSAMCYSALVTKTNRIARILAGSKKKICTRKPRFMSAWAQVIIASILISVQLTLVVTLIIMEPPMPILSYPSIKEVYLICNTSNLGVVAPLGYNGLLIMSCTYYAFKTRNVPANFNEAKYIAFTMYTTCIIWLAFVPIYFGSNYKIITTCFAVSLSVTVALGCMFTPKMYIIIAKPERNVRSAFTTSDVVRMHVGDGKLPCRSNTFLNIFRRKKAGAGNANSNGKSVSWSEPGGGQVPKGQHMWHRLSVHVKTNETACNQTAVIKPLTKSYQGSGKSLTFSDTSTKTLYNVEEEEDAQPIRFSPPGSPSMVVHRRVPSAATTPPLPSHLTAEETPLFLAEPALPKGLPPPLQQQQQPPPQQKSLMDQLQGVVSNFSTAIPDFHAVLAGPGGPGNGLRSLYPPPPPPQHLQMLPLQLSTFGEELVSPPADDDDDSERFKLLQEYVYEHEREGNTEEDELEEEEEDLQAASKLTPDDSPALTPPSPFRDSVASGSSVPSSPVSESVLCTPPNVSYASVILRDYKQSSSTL

Homo sapiens = organism: Homo sapiens; assay: Selectivity index, ratio of EC50 for human mGlu4 receptor to EC50 for human mGlu1 receptor
[3] = molecular target: Metabotropic glutamate receptor 1 (Rattus norvegicus) (UniProt P23385); assay: Positive allosteric modulation of rat mGlu1 receptor assessed as potentiation of glutamate-induced calcium mobiliztion by cell based assay relative to glutamate; type: functional
How it was run: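 Rat mGlu1 WT calcium mobilization concentration-response curves. EC50 and % Glu Max were derived from the curves.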

[4] = molecular target: T1, Metabotropic glutamate receptor 1; assay: Positive allosteric modulation of human mGlu1 receptor in HEK293 cells assessed as potentiation of glutamate-induced calcium mobiliztion at 10 uM by Fluo-4AM dye based fluorescence analysis; type: functional, cell-based
Target sequence in this assay (Q13255 19-1194 limits assumed): as above

[5] = molecular target: T1, Metabotropic glutamate receptor 1; assay: Agonist activity at human mGlu1 receptor in HEK293 cells assessed as calcium mobilization at 10 uM by Fluo-4AM dye based fluorescence analysis; type: functional, cell-based
Target sequence in this assay (Q13255 19-1194 limits assumed): as above

[6] = molecular target: Metabotropic glutamate receptor 2 (Homo sapiens) (UniProt Q14416); assay: Positive allosteric modulation of mGlu2 receptor (unknown origin) assessed as potentiation of glutamate-induced response by cell-based assay
How it was run: (§1)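 Selectivity counterscreen at the other mGlu subtypes using the standard fold-shift paradigm. Compound was tested at 10 μM against the glutamate concentration-response curve, and the shift of that curve was read.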

[7] = molecular target: Metabotropic glutamate receptor 3 (Homo sapiens) (UniProt Q14832); assay: Positive allosteric modulation of mGlu3 receptor (unknown origin) assessed as potentiation of glutamate-induced response by cell-based assay; how it was run: as §1
[8] = molecular target: Metabotropic glutamate receptor 5 (Homo sapiens) (UniProt P41594); assay: Positive allosteric modulation of mGlu5 receptor (unknown origin) assessed as potentiation of glutamate-induced response by cell-based assay; how it was run: as §1
Metabotropic glutamate receptor 5 (Homo sapiens), sequence (P41594 21-1212 limits assumed): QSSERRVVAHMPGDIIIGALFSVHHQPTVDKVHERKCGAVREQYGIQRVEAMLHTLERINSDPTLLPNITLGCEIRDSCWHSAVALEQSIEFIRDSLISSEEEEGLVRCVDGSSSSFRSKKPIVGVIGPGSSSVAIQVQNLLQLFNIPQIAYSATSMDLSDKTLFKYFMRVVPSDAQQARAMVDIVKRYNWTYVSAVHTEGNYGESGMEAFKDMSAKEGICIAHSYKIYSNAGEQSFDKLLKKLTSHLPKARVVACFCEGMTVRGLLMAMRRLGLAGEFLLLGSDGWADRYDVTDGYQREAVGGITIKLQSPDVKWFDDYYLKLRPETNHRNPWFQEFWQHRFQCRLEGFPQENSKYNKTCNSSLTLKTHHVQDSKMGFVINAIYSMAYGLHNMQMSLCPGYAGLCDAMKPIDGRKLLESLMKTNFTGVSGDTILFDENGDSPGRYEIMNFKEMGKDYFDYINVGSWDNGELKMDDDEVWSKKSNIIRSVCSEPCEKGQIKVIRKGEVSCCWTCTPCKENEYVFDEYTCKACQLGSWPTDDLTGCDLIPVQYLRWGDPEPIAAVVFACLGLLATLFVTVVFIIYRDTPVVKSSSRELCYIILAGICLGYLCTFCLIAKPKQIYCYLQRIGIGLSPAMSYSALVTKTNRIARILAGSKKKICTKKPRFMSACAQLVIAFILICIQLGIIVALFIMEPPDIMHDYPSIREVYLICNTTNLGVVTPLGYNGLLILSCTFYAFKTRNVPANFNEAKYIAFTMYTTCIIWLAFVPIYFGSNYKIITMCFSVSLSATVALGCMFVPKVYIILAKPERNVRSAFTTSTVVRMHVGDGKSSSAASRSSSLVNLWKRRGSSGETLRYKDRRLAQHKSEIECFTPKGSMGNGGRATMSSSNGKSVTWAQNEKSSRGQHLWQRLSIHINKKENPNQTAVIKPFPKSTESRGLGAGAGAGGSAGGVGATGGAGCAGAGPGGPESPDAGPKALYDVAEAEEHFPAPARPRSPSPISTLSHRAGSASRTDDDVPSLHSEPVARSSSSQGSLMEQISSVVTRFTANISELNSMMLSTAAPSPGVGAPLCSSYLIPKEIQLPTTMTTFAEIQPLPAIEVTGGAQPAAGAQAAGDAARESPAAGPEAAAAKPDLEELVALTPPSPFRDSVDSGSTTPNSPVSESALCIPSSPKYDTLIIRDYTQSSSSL

[9] = molecular target: Metabotropic glutamate receptor 6 (Homo sapiens) (UniProt O15303); assay: Positive allosteric modulation of mGlu6 receptor (unknown origin) assessed as potentiation of glutamate-induced response by cell-based assay; how it was run: as §1
Metabotropic glutamate receptor 6 (Homo sapiens), sequence (O15303 whole entry): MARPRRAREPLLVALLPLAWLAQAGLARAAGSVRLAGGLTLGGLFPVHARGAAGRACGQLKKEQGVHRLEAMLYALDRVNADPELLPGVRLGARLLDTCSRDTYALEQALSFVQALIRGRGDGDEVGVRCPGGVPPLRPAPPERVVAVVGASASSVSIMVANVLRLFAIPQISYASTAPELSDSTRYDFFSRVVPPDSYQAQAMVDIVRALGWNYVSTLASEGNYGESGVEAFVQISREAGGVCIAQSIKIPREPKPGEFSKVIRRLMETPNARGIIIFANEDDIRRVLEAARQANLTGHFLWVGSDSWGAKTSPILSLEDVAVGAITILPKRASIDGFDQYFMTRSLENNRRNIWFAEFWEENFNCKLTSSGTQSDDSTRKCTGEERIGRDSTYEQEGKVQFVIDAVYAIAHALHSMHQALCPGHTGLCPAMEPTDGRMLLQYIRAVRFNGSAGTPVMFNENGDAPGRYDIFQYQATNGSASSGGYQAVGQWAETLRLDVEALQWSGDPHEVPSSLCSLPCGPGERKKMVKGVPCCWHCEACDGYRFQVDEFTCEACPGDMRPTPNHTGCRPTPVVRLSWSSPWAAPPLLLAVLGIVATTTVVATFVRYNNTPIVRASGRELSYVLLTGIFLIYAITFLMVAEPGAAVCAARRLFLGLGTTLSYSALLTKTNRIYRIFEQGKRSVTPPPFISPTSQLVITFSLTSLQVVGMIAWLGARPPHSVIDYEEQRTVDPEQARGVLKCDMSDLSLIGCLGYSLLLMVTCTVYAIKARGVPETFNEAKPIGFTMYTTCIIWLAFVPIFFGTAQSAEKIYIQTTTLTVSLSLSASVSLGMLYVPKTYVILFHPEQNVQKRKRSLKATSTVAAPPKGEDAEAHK

[10] = molecular target: Metabotropic glutamate receptor 7 (Homo sapiens) (UniProt Q14831); assay: Positive allosteric modulation of mGlu7 receptor (unknown origin) assessed as potentiation of glutamate-induced response by cell-based assay; how it was run: as §1
[11] = molecular target: Metabotropic glutamate receptor 8 (Homo sapiens) (UniProt O00222); assay: Positive allosteric modulation of mGlu8 receptor (unknown origin) assessed as potentiation of glutamate-induced response by cell-based assay; how it was run: as §1
[12] = Intrinsic clearance in human liver microsomes at 1 uM by LC-MS/MS analysis; type: ADME; conditions: read-out: CLH
Plasma [13] = assay: Fraction unbound in human plasma; type: ADME, cell-free
Plasma [14] = assay: Fraction unbound in rat plasma; type: ADME, cell-free
Cytochrome P450 1A2 = molecular target: T2, Cytochrome P450 1A2 (Homo sapiens, UniProt P05177); assay: Inhibition of CYP1A2 in human liver microsomes by LC-MS/MS analysis; type: ADME
T2 sequence (P05177 whole entry): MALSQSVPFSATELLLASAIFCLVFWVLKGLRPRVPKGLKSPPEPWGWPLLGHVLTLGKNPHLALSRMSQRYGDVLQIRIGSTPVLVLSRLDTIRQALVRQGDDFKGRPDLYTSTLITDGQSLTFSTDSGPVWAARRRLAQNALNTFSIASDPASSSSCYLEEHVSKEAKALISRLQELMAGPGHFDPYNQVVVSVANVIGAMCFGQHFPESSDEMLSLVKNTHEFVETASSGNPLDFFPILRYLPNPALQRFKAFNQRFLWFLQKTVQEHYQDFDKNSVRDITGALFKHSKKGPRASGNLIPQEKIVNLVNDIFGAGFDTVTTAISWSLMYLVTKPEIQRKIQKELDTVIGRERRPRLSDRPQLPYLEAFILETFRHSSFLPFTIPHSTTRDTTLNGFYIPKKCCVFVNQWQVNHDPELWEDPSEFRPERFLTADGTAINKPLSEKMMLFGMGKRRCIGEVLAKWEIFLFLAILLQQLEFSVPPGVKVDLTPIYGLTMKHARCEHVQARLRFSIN

Cytochrome P450 2C9 = Cytochrome P450 2C9 (Homo sapiens, UniProt P11712); assay: Inhibition of CYP2C9 in human liver microsomes by LC-MS/MS analysis; type: ADME
Cytochrome P450 2C9, sequence (P11712 whole entry): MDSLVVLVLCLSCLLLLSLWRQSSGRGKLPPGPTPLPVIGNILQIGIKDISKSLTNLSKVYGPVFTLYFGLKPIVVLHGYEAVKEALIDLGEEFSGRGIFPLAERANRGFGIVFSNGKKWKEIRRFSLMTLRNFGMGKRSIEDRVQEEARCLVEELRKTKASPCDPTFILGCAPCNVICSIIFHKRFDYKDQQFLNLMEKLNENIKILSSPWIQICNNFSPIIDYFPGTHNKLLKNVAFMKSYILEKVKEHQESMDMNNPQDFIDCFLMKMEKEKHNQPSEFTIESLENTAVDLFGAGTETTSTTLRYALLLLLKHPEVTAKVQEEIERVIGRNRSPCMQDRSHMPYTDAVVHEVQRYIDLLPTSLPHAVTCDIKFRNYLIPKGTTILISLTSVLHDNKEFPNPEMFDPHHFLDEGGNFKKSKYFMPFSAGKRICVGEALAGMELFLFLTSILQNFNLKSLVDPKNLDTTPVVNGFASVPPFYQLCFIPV

Cytochrome P450 3A4 = Cytochrome P450 3A4 (Homo sapiens, UniProt P08684); assay: Inhibition of CYP3A4 in human liver microsomes by LC-MS/MS analysis; type: ADME
[15] = tested on: Metabotropic glutamate receptor 1 (Homo sapiens), Q13255 [P729T]; assay: Agonist activity at human mGlu1 P729T mutant receptor expressed in HEK293 cells assessed as calcium mobilization at > 1 uM uM by Fluo-4AM dye based fluorescence analysis; type: functional, cell-based
Metabotropic glutamate receptor 1 (Homo sapiens), Q13255 [P729T], sequence (Q13255 whole entry P729T): as the sequence (Q13255 whole entry) above, with P729T counted along it

[16] = tested on: Metabotropic glutamate receptor 1 (Homo sapiens), Q13255 [Y632H]; assay: Agonist activity at human mGlu1 Y632H mutant receptor expressed in HEK293 cells assessed as calcium mobilization at > 1 uM uM by Fluo-4AM dye based fluorescence analysis; type: functional, cell-based
Metabotropic glutamate receptor 1 (Homo sapiens), Q13255 [Y632H], sequence (Q13255 whole entry Y632H): as the sequence (Q13255 whole entry) above, with Y632H counted along it

Hippocampus = assay: Toxic epileptiform activity in C57BL/6 mouse CA3 region of hippocampus assessed as frequency of spike activity at 10 uM by electrophysiolgy method (reference value: 0.99 +/- 0.38 Hz); type: toxicity, tissue-based
How it was run: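 Mouse hippocampal slices with extracellular recording from the CA3 pyramidal cell body layer. Compound (10 μM) or DHPG (50 μM) was bath-applied, and the frequency of spontaneous spikes was compared with baseline. n = 6 per agent, paired t test.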

Mus musculus = assay: Toxicity in C57BL/6 mouse assessed as seizure activity at 100 mg/kg, ip administered as single dose measured for 3 hrs; type: organism-based; conditions: in vivo
How it was run: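 Male C57Bl/6 mice (25−30 g) dosed ip in 10% Tween 80 at 10 mL/kg: the mGlu5 ago-PAM at 1 or 3 mg/kg, the mGlu1 PAMs at 100 mg/kg. Behaviour was monitored continuously for 3 h and scored on a modified Racine scale (0−5).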

Brain = assay: Drug concentration in C57BL/6 mouse brain at 100 mg/kg, ip administered as single dose; type: ADME, organism-based; conditions: in vivo, read-out: Drug uptake
[17] = Half life in Sprague-Dawley rat at 0.2 mg/kg, iv by LC-MS/MS analysis; conditions: in vivo
[18] = Plasma clearance in Sprague-Dawley rat at 0.2 mg/kg, iv by LC-MS/MS analysis
[19] = Drug concentration in Sprague-Dawley rat brain at 0.2 mg/kg, iv after 0.25 hrs by LC-MS/MS analysis; conditions: read-out: Drug uptake
[20] = Ratio of drug level in brain to plasma of Sprague-Dawley rat at 0.2 mg/kg, iv after 0.25 hrs by LC-MS/MS analysis; conditions: read-out: BPR

EC50 ([1]; read-out: EC50): 0.0318 µM
EC50 ([1]; read-out: pEC50 (converted)): 0.0324 µM
%max [2]: 98%
Ratio EC50 (Homo sapiens): 34.9
%max [3]: 103%
fold change (FC) [4]: 11.4
Activity [5]: 35%
fold change (FC) [6]: < 2
fold change (FC) [7]: < 2
fold change (FC) [8]: 2.7
fold change (FC) [9]: 6.7
fold change (FC) [10]: 7
fold change (FC) [11]: < 2
CLint scaled at 1 µM [12]: 3.1 mL/min/kg
Fu (Plasma [13]): 0.051
Fu (Plasma [14]): 0.03
IC50 (Cytochrome P450 1A2): 25.2 µM
IC50 (Cytochrome P450 2C9): 6.45 µM
IC50 (Cytochrome P450 3A4): > 30 µM
Activity [15]: 40%
Activity [16]: 40%
concentration (Brain): 9.2 µM
half-life [17]: 53.6 min
clearance [18]: 13.3 mL/min/kg
concentration at 0.25 h [19]: 204 ng/mL
Kp at 0.25 h [20]: 1.02
SMILES: Cc1ccoc1C(=O)Nc1ccc(N2C(=O)c3cccc(F)c3C2=O)c(Cl)c1
Activity (Hippocampus): 1.16 Hz
Activity (Mus musculus): Non-toxic
